“Also recorded” adds a separate entry of the source.
Assays:
[1] = Plasma pharmacokinetics, LC/MS/MS, non-compartmental analysis; type: in vivo, human; settings: for AUC(0-t) / Cmax / half-life: human, plasma, po
[2] = system: AKT phosphorylation (pAKT) in platelet-rich plasma (PRP); experiment: AKT phosphorylation in platelet-rich plasma; type: in vivo, human
Method in brief: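 Oral single-dose run-in (Cycle 0, Day 1): citrated blood taken pre-dose and at 1, 2, 6, 24, 48 and 72 h, plus pre-dose on Cycle 1, Day 15. Spun 200 × g, 4°C, 15 min; PRP stabilised with phosphatase inhibitor, lysed with PMSF-containing buffer, snap-frozen. Phospho- and total AKT by quantitative electrochemiluminescent assay with recombinant active AKT standard curve per plate and spiked QC samples. p-AKT/total AKT expressed as % change from pre-treatment.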

advanced solid tumors = experiment: Tumor response; type: in vivo, human
Method in brief: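 Response assessed by RECIST v1.1 using imaging at baseline and every two cycles in patients dosed orally, QD or BID, in 28-day cycles. Response data summarised with descriptive statistics.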

class III PI3K = settings: cited from earlier work
[3] = system: mammalian target of rapamycin (mTOR); settings: cited from earlier work
[4] = system: human cancer cell lines with alterations in the PI3K pathway; settings: in vitro; cited from earlier work
[5] = system: human tumor xenograft models with PIK3CA mutations; settings: in vivo; cited from earlier work

With `CS(=O)(=O)N1CCc2c(-c3cnc(N)nc3)nc(N3CCOCC3)nc21` [CH5132799] the Accumulation ratio ([1]; 2mg (QD), AUC0-24h repeat dose / single dose, mean, n=3) was 0.912(3), the Accumulation ratio ([1]; 4 mg (QD), AUC0-24h repeat dose / single dose, mean, n=3) was 1.54(3) and the Accumulation ratio ([1]; 8 mg (QD), AUC0-24h repeat dose / single dose, mean, n=2) was 1.22(2). The Accumulation ratio ([1]; 16 mg (QD), AUC0-24h repeat dose / single dose, n=1) was 0.972(1), the Accumulation ratio ([1]; 32 mg (QD), AUC0-24h repeat dose / single dose, mean, n=2) was 1.57(2) and the Accumulation ratio ([1]; 48 mg (BID), AUC0-12h repeat dose / single dose, mean, n=2) was 1.10(2). The Accumulation ratio ([1]; 56 mg (BID), AUC0-12h repeat dose / single dose, mean, n=2) was 1.72(2), the Accumulation ratio ([1]; 56 mg (QD), AUC0-24h repeat dose / single dose, mean, n=3) was 1.07(3) and the Accumulation ratio ([1]; 72 mg (BID), AUC0-12h repeat dose / single dose, n=1) was 2.25(1). For the same molecule, the Accumulation ratio ([1]; 96 mg (QD), AUC0-24h repeat dose / single dose, mean, n=3) was 0.640(3), the “AUC at doses above the dose-proportional range” value ([1]; doses above 56 mg QD) was “no further increase in AUC; also recorded: no significant increments in AUC” and the AUC(0-t) ([1]; 2 mg, AUC0-24h, 2mg (QD), repeat dose, mean, n=3) was 0.0488 µg·h/mL. The AUC(0-t) ([1]; 2 mg, AUClast, 2mg (QD), single dose, mean, n=3, AUClast = AUC0-72h) was 0.053 µg·h/mL, the Cmax ([1]; 2 mg, 2mg (QD), repeat dose, mean, n=3) was 0.00992 µg/mL and the Cmax ([1]; 2 mg, 2mg (QD), single dose, mean, n=3) was 0.01 µg/mL. The half-life ([1]; 2 mg, t1/2, 2mg (QD), single dose, mean, n=3) was 7.52 h, the AUC(0-t) ([1]; 4 mg, AUC0-24h, 4 mg (QD), repeat dose, mean, n=3) was 0.167 µg·h/mL and the AUC(0-t) ([1]; 4 mg, AUClast, 4 mg (QD), single dose, mean, n=3, AUClast = AUC0-72h) was 0.112 µg·h/mL. For the same molecule, the Cmax ([1]; 4 mg, 4 mg (QD), repeat dose, mean, n=3) was 0.0225 µg/mL, the Cmax ([1]; 4 mg, 4 mg (QD), single dose, mean, n=3) was 0.0172 µg/mL and the half-life ([1]; 4 mg, t1/2, 4 mg (QD), single dose, mean, n=3) was 8.3 h. It also gave an AUC(0-t) ([1]; 8 mg, AUC0-24h, 8 mg (QD), repeat dose, mean, n=2) of 0.159 µg·h/mL, an AUC(0-t) ([1]; 8 mg, AUClast, 8 mg (QD), single dose, mean, n=3, AUClast = AUC0-72h) of 0.133 µg·h/mL and a Cmax ([1]; 8 mg, 8 mg (QD), repeat dose, mean, n=2) of 0.0463 µg/mL. For the same molecule, the Cmax ([1]; 8 mg, 8 mg (QD), single dose, mean, n=3) was 0.0411 µg/mL, the half-life ([1]; 8 mg, t1/2, 8 mg (QD), single dose, mean, n=3) was 23.7 h and the AUC(0-t) ([1]; 16 mg, AUC0-24h, 16 mg (QD), repeat dose, mean, n=2) was 0.621 µg·h/mL. The AUC(0-t) ([1]; 16 mg, AUClast, 16 mg (QD), single dose, n=1, AUClast = AUC0-72h) was 0.883 µg·h/mL, the Cmax ([1]; 16 mg, 16 mg (QD), repeat dose, mean, n=3) was 0.1 µg/mL and the Cmax ([1]; 16 mg, 16 mg (QD), single dose, n=1) was 0.113 µg/mL. It also gave a half-life ([1]; 16 mg, t1/2, 16 mg (QD), single dose, n=1) of 13.7 h, an AUC(0-t) ([1]; 32 mg, AUC0-24h, 32 mg (QD), repeat dose, mean, n=2) of 1.74 µg·h/mL and an AUC(0-t) ([1]; 32 mg, AUClast, 32 mg (QD), single dose, mean, n=4, AUClast = AUC0-72h) of 0.859 µg·h/mL. The Cmax ([1]; 32 mg, 32 mg (QD), repeat dose, mean, n=3) was 0.345 µg/mL, the Cmax ([1]; 32 mg, 32 mg (QD), single dose, mean, n=4) was 0.165 µg/mL and the half-life ([1]; 32 mg, t1/2, 32 mg (QD), single dose, mean, n=4) was 12.2 h. For the same molecule, the half-life ([1]; 48 mg) was 10.2 h, the AUC(0-t) ([1]; 48 mg, AUC0-24h, 48 mg (BID) = MTD, repeat dose (steady state), mean, n=5, calculated based on data from 0 to 12 hours (AUC0-12h)) was 1.55 µg·h/mL and the AUC(0-t) ([1]; 48 mg, AUClast, 48 mg (BID) = MTD, single dose, mean, n=4, AUClast = AUC0-72h) was 1.27 µg·h/mL. It also gave a Cmax ([1]; 48 mg, 48 mg (BID) = MTD, repeat dose (steady state), mean, n=5) of 0.175 µg/mL, a Cmax ([1]; 48 mg, 48 mg (BID) = MTD, single dose, mean, n=5) of 0.172 µg/mL and an AUC(0-t) ([1]; 56 mg, AUC0-24h, 56 mg (BID), repeat dose, mean, n=2, calculated based on data from 0 to 12 hours (AUC0-12h)) of 5.94 µg·h/mL. The AUC(0-t) ([1]; 56 mg, AUC0-24h, 56 mg (QD), repeat dose, mean, n=3) was 0.748 µg·h/mL, the AUC(0-t) ([1]; 56 mg, AUClast, 56 mg (BID), single dose, mean, n=5, AUClast = AUC0-72h) was 3.03 µg·h/mL and the AUC(0-t) ([1]; 56 mg, AUClast, 56 mg (QD), single dose, mean, n=3, AUClast = AUC0-72h) was 0.969 µg·h/mL. The Cmax ([1]; 56 mg, 56 mg (BID), repeat dose, mean, n=3) was 0.331 µg/mL, the Cmax ([1]; 56 mg, 56 mg (BID), single dose, mean, n=5) was 0.428 µg/mL and the Cmax ([1]; 56 mg, 56 mg (QD), repeat dose, mean, n=3) was 0.184 µg/mL. For the same molecule, the Cmax ([1]; 56 mg, 56 mg (QD), single dose, mean, n=3) was 0.163 µg/mL, the half-life ([1]; 56 mg, t1/2, 56 mg (BID), single dose, mean, n=5) was 16.3 h and the half-life ([1]; 56 mg, t1/2, 56 mg (QD), single dose, mean, n=3) was 14.5 h. It also gave an AUC(0-t) ([1]; 72 mg, AUC0-24h, 72 mg (BID), repeat dose, n=1, calculated based on data from 0 to 12 hours (AUC0-12h)) of 5.58 µg·h/mL, an AUC(0-t) ([1]; 72 mg, AUClast, 72 mg (BID), single dose, mean, n=3, AUClast = AUC0-72h) of 2.48 µg·h/mL and a Cmax ([1]; 72 mg, 72 mg (BID), repeat dose, n=1) of 0.631 µg/mL. The Cmax ([1]; 72 mg, 72 mg (BID), single dose, mean, n=3) was 0.265 µg/mL, the half-life ([1]; 72 mg, t1/2, 72 mg (BID), single dose, mean, n=3) was 18.3 h and the AUC(0-t) ([1]; 96 mg, AUC0-24h, 96 mg (QD), repeat dose, mean, n=3) was 0.691 µg·h/mL. The AUC(0-t) ([1]; 96 mg, AUClast, 96 mg (QD), single dose, mean, n=4, AUClast = AUC0-72h) was 1.65 µg·h/mL, the Cmax ([1]; 96 mg, 96 mg (QD), repeat dose, mean, n=3) was 0.103 µg/mL and the Cmax ([1]; 96 mg, 96 mg (QD), single dose, mean, n=4) was 0.206 µg/mL. For the same molecule, the half-life ([1]; 96 mg, t1/2, 96 mg (QD), single dose, mean, n=3) was 23.2 h, the “Dose range with dose proportionality of AUC” value ([1]; oral) was 2 to 56 mg and the “Maximal inhibition of p-AKT in PRP compared to baseline” value ([2]; achieved at dose levels of 32 mg) was “approximately 50%”. For the same molecule, the “Duration of target engagement (reduction in phosphorylation of AKT in PRP)” value ([2]; after single dose) was “less than 24 hours”, the “Dose levels at which p-AKT was consistently reduced in PRP” value ([2]; p-AKT Ser473) was 8 to 96 mg and the “Dose with significant inhibition of PI3K signalling (reduction of AKT phosphorylation) in PRP” value ([2]; single dose, 2 hrs post-dose) was no less than 32 mg. The “Response by GCIG CA125 criteria, patient with PIK3CA H1047R-mutated clear cell ovarian cancer” value (advanced solid tumors; 48 mg BID) was “partial response; also recorded: GCIG CA125 response”, the “Time on study of patient with GCIG CA125 response” value (advanced solid tumors; 48 mg BID) was 6 cycles and the “Clinical response, heavily pre-treated patient with triple negative breast cancer (no PIK3CA or AKT mutations)” value (advanced solid tumors; 72 mg BID) was “marked symptomatic and objective improvement in their cutaneous skin lesions”. For the same molecule, the “RECIST partial or complete responses” value (advanced solid tumors; all patients) was “no RECIST partial or complete responses”, the “Study participants with best response of stable disease by RECIST” value (advanced solid tumors; all patients) was 21% and the “Inhibitory activity against class III PI3K” value (class III PI3K) was “no inhibitory activity”. For the same molecule, the “Inhibitory activity against mTOR” value [3] was “no inhibitory activity”, the Antiproliferative effect [4] was “strong antiproliferative effect” and the Antitumor activity [5] was “significant antitumor activity”.

Source: paper PMC4254850 (Clinical cancer research : an official journal of the …, 2014)
